Assay results pooled from the literature.
Compare with care: the assays were run in different laboratories.
Target: STE20-like serine/threonine-protein kinase (SLK, Homo sapiens, UniProt Q9H2G2)

| Compound | test | test system | setting | quantity | value |
| --- | --- | --- | --- | --- | --- |
| CCN1CCN(Cc2ccc(NC(=O)c3ccc(C)c(Oc4ccnc5[nH]ccc45)c3)cc2C(F)(F)F)CC1 | target engagement in cells, inhibitor, chemoproteomics | Huh-7 | 10 µM | inhibition | -24.5% |
| Cc1ccc(Nc2nccc(N(C)c3ccc4c(C)n(C)nc4c3)n2)cc1S(N)(=O)=O | enzyme activity, inhibitor |  | 0.5 µM | remaining activity | 84.9% |
| Nc1ncnc2occ(-c3ccc(NC(=O)Nc4cc(C(F)(F)F)ccc4F)cc3)c12 | cell-free assay, inhibitor |  | 20 µM | remaining signal | 0.05% |
| Nc1cnc(N2CCc3cc(S(=O)(=O)Nc4c(F)cc(Cl)cc4F)cc(N4CCCC4=O)c32)nc1 | cell-free assay, competition with immobilised ligand |  | 1 µM | remaining binding | 100% |
| COc1cc(Cl)c(C(=O)N[C@@H](CN[C@H]2CC[C@@H](N)CC2)Cc2ccc(C#N)cc2)cc1-c1ccc(CN[C@H](C)c2ccc(C)cc2)o1 | enzyme activity, inhibitor |  | 1 µM | remaining activity | 95% |
| CN1CCN(c2cnc3c(C4CCN(C(=O)c5ccc(OC(F)(F)F)cc5N)CC4)ncnc3c2)CC1 | cell-free assay, competition with immobilised ligand |  | 1 µM | remaining binding | 96% |
| COc1cc(-c2cc(-c3ccc(N4CCNCC4)cc3)cnc2C)cc(OC)c1OC | enzyme activity, inhibitor |  | 0.1 µM | inhibition | 12% |
| COc1cc(Nc2c(C#N)cnc3cc(OCCCN4CCN(C)CC4)c(OC)cc23)c(Cl)cc1Cl | cell-free assay |  | 0.5 µM | remaining signal | 21.6% |
| CC/C(=N\NC(=O)NCc1cccc(O)c1)c1ccc(O)c(C)c1O | enzyme activity, inhibitor |  | 0.1 µM | inhibition | 4% |
| CC1(C)NC(=O)c2[nH]c3c(Cl)c(Cl)ccc3c2C1C#N (stereo not shown) | thermal stability, DSF |  | 10 µM | ΔTm | -0.5 °C |
| Cc1c[nH]c2nccc(Oc3c(F)cc(Nc4cc(Cl)nc(N)n4)cc3F)c12 | cell-free assay, competition with immobilised ligand |  | 0.1 µM | remaining binding | 97% |
| COc1cc2nccc(Oc3ccc(NC(=O)Nc4ccc(F)cc4F)c(F)c3)c2cc1OC | thermal stability, DSF |  | 10 µM | ΔTm | 5 to 10 °C |
| CC(=O)C1=C(C)N(c2cccc(C(F)(F)F)c2)C(=O)N[C@@H]1c1ccc(C#N)nc1 | cell-free assay, competition with immobilised ligand |  | 1 µM | remaining binding | 98.4% |
| Cc1ccc(NC(=O)c2ccc(CN3CCN(C)CC3)cc2)cc1Nc1nc(-c2cccnc2)cs1 | cell-free assay |  | 0.5 µM | remaining signal | 92.4% |
| Cn1c2c(c3ccc(Cl)c(Cl)c31)C(C#N)C(C)(C)NC2=O (stereo not shown) | thermal stability, DSF |  | 10 µM | ΔTm | -0.1 °C |
| O=C1CCc2cc(Nc3cc(OC4CCOCC4)c([N+](=O)[O-])cc3Cl)ccc2N1 | cell-free assay, competition with immobilised ligand |  | 1 µM | remaining binding | 100% |
| CCN1CCC2(CC1)NC(=O)c1c(c3ccc(Cl)c(Cl)c3n1C)C2C#N (racemic) | thermal stability, DSF |  | 10 µM | ΔTm | 0.1 °C |
| CC(C)(C)c1nc2c(s1)c1nc(N)ncc1c1ccc(NS(=O)(=O)c3c(F)cccc3F)c(F)c12 | enzyme activity, inhibitor, radiometric |  | 1 µM | remaining activity | 95% |
| O=C1NC(c2ccccn2)Sc2ccccc21 (stereo not shown) | cell-free assay, competition with immobilised ligand |  | 1 µM | remaining binding | 76% |
| O=C(Nc1cnn(-c2csc(C(=O)NC3COC3)c2)c1)Nc1ccccc1Cl | enzyme activity, inhibitor |  | 5 µM | remaining activity | 89.7% |
| CNC(=O)c1cc(Oc2ccc(NC(=O)Nc3ccc(Cl)c(C(F)(F)F)c3)cc2)ccn1 | cell-free assay |  | 0.5 µM | remaining signal | 96.8% |
| O=C(Nc1cnn(-c2csc(C(=O)NC3COC3)c2)c1)Nc1c(F)cccc1Cl | enzyme activity, inhibitor |  | 5 µM | remaining activity | 95% |
| CCOc1cc(-c2nncn2C)ccc1Nc1ncc2cc(C)nc(NCC(C)(C)C)c2n1 | cell-free assay, TR-FRET |  | 1 µM | inhibition | ≤ 15% |
| Cn1c2c(c3ccc(Cl)c(Cl)c31)C(C#N)C1(CCOCC1)NC2=O (stereo not shown) | thermal stability, DSF |  | 10 µM | ΔTm | -0.4 °C |
| Cc1c(C(=O)O)cc(-c2ccc(C3CCNCC3)cc2)c2ccc(-c3ccc(C(F)(F)F)cc3)cc12 | binding, competition with immobilised ligand |  | 1 µM | remaining binding | 100% |
